Source: paper PMC8939876 (RSC Advances, 2019)

How the values were obtained:
Type in all cases: cell-based
[1] = test system: Plasmodium falciparum D6 (CQ-sensitive); settings: D6, read-out: In vitro activity (IC50 nM) D6
[2] = test system: Plasmodium falciparum Dd2 (MDR strain with Old World genetic background); settings: DD2, read-out: In vitro activity (IC50 nM) Dd2
[3] = test system: Plasmodium falciparum 7G8 (MDR strain with New World genetic background); settings: 7G8, read-out: In vitro activity (IC50 nM) 7G8
[4] = test system: HepG2 cells; experiment: HepG2 cytotoxicity assay; settings: Homo sapiens, HepG2, read-out: Cytotoxicity (nM) vs. HepG2
How it was run: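 HepG2 cells kept in RPMI-1640 with 10% FBS (37 °C, 5% CO2) were seeded at 2 × 10^4/well and left to attach overnight. Test compound (10 mM DMSO stock) was serially diluted in medium and applied for 24–36 h. Cells then had fresh medium for 24 h more, then resazurin (final 10 μM) for 3 h. Fluorescence read at ex 560/em 590 nm. IC50 from nonlinear logistic regression.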

[5] = test system: panel of Plasmodium falciparum malaria parasites; settings: for antimalarial activity against all tested strains (in words): D6, Dd2, 7G8 strains; for therapeutic index (the ratio of cytotoxicity to antimalarial therapeutic efficacy): HepG2 cytotoxicity vs antimalarial IC50

Row | SMILES | IC50 [1] [nM] | IC50 [2] [nM] | IC50 [3] [nM] | CC50 [4] [nM] | antimalarial activity against all tested strains (in words) [5] | therapeutic index (the ratio of cytotoxicity to antimalarial therapeutic efficacy) [5]
1 | COc1ccc2[nH]c3ccc(C#N)cc3c(=O)c2c1 [2r, 7-Methoxy-9-oxo-9,10-dihydroacridine-2-carbonitrile] | 983 | 932 | > 2500 | > 200000 | – | –
2 | O=c1c2cc(OC(F)(F)F)ccc2[nH]c2cc3ccccc3cc12 [2x, 2-(Trifluoromethoxy)benzo[b]acridin-12(5H)-one] | 7.03 | 0.563 | 16.5 | > 200000 | excellent activity | high
3 | COc1ccc2[nH]c3c(F)c(F)c(F)c(F)c3c(=O)c2c1 [2t, 1,2,3,4-Tetrafluoro-7-methoxyacridin-9(10H)-one] | > 2500 | 1950 | 393 | > 200000 | – | –
4 | COc1ccc2[nH]c3cc(F)cc(F)c3c(=O)c2c1 [2s, 1,3-Difluoro-7-methoxyacridin-9(10H)-one] | 0.05 | 0.29 | 0.2 | > 200000 | excellent activity | high
5 | COc1ccc2[nH]c3c(OC(F)(F)F)cccc3c(=O)c2c1 [2q, 2-Methoxy-5-(trifluoromethoxy)acridin-9(10H)-one] | 1490 | 1680 | > 2500 | > 200000 | – | –
6 | COc1ccc2c(=O)c3cc(Oc4ccc(Cl)cc4)ccc3[nH]c2c1 [2e, 2-(4-Chlorophenoxy)-6-methoxyacridin-9(10H)-one] | 8.84 | 11.7 | 13.5 | > 200000 | excellent activity | high
7 | COc1ccc2c(=O)c3cc(OC(F)(F)F)ccc3[nH]c2c1 [2d, 6-Methoxy-2-(trifluoromethoxy)acridin-9(10H)-one] | 0.103 | 1.1 | 1.51 | > 200000 | excellent activity | high
8 | COc1ccc2c(=O)c3cc(C#N)ccc3[nH]c2c1 [2i, 6-Methoxy-9-oxo-9,10-dihydroacridine-2-carbonitrile] | 100 | 177 | 228 | > 200000 | – | –
9 | CCN(CC)CCn1c2ccc([N+](=O)[O-])cc2c(=O)c2ccc(OC)cc21 [2l, 10-(2-(Diethylamino)ethyl)-6-methoxy-2-nitroacridin-9(10H)-one] | 405 | 684 | 462 | 12300 | – | –
10 | Cc1ccc2[nH]c3ccc(OC(F)(F)F)cc3c(=O)c2c1 [2w, 2-Methyl-7-(trifluoromethoxy)acridin-9(10H)-one] | 63.1 | 49.2 | 109 | > 200000 | – | –
11 | COc1ccc2c(=O)c3cccc(OC(F)(F)F)c3[nH]c2c1 [2f, 3-Methoxy-5-(trifluoromethoxy)acridin-9(10H)-one] | 782 | 753 | 1140 | > 200000 | – | –
12 | COc1ccc2c(=O)c3cc([N+](=O)[O-])ccc3[nH]c2c1 [2j, 6-Methoxy-2-nitroacridin-9(10H)-one] | 84.1 | 98.1 | 35 | > 200000 | – | –
13 | COc1cccc2c(=O)c3cc(OC(F)(F)F)ccc3[nH]c12 [2v, 5-Methoxy-2-(trifluoromethoxy)acridin-9(10H)-one] | 27.7 | 15.5 | 46.3 | 139000 | excellent activity | high
14 | O=c1c2cc(OCCCl)ccc2[nH]c2cc(F)cc(F)c12 [2u, 7-(2-Chloroethoxy)-1,3-difluoroacridin-9(10H)-one] | 11.6 | 0.91 | 1.22 | > 200000 | excellent activity | high
15 | COc1ccc2c(=O)c3c(F)c(F)c(F)c(F)c3[nH]c2c1 [2n, 1,2,3,4-Tetrafluoro-6-methoxyacridin-9(10H)-one] | 257 | 325 | 41.8 | > 200000 | – | –
16 | COc1ccc2[nH]c3ccc(Oc4ccc(Cl)cc4)cc3c(=O)c2c1 [2p, 2-(4-Chlorophenoxy)-7-methoxyacridin-9(10H)-one] | 573 | 513 | 911 | > 200000 | – | –
17 | COc1ccc2c(=O)c3cc(S(=O)(=O)C(F)(F)F)ccc3[nH]c2c1 [2g, 6-Methoxy-2-((trifluoromethyl)sulfonyl)acridin-9(10H)-one] | 11.6 | 11.6 | 22.2 | > 200000 | excellent activity | high
18 | O=C1C(O)=C([C@H]2CC[C@H](c3ccc(Cl)cc3)CC2)C(=O)c2ccccc21 [ATV, atovaquone, reference compound] | 0.1 | 0.1 | – | – | – | –
19 | CCN(CC)CCCC(C)Nc1ccnc2cc(Cl)ccc12 (centres unmarked) [CQ, chloroquine, reference compound] | – | – | 172 | – | – | –
20 | COc1ccc2[nH]c3ccc(OC(F)(F)F)cc3c(=O)c2c1 [2o, 2-Methoxy-7-(trifluoromethoxy)acridin-9(10H)-one] | 632 | 425 | 437 | > 200000 | – | –
